Source: PubChem
Rows were chosen to be rich in hits. Some 3.7% of all compounds tested hit in one or more screens of this group.
Kir21 inh – Kir2.1 (mouse) channel inhibition; HEK293-Kir2.1, FluxOR thallium flux fluorescence; active compounds read low; P35561; B-score at 10 µM; 0.85% of 310,000 active; AID 1672;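 active means fluorescence ratio B-score at or below minus 3 SD of library scores, with starting-brightness B-score within 2 SD, cut at about -4.2 in these data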;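 further: channel flux triggered by added potassium and thallium sulfate stimulus; B-score of peak minus minimum fluorescence over baseline after thallium stimulus; more negative B-score means stronger Kir2.1 block with less thallium influx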
KCNQ1 pot – potentiators or activators of human KCNQ1 potassium channel; P51787; CHO-K1 KCNQ1, thallium flux FluxOR fluorescence; active compounds read high; B-score at 10 µM; 0.35% of 310,000 active; AID 2648;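 active means fluorescence ratio B-score, a plate-corrected score, at least three library SD, with initial intensity B-score within 5 SD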
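assay system = CHO-K1 cells stably expressing KCNQ1 | medium = assay buffer, equal DMSO in all wells | timing = 37 °C overnight plating, 90-min dark dye load, 20-min compound pretreatment | measured by = kinetic FluxOR thallium fluorescence, 10-s 1-Hz baseline, 110-s post-stimulus read | measure = fluorescence change relative to baseline, converted to B score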
KCNK3 block – human KCNK3 channel inhibition, primary screen; CHO-KCNK3 thallium flux, FluxOR fluorescence; active compounds read low; O14649; AID 602410; B-score at 10 µM; 0.84% of 340,000 active;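 active means B-score under library mean minus 4 SD, starting fluorescence ratio at most library mean plus 5 SD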;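 further: more negative B-score means stronger inhibition of thallium flux through KCNK3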
hERG protect – hERG (human) protection from proarrhythmic block | activation (rescue from dofetilide block), less the hit threshold, % at 10 µM | CHO-hERG, FluxOR thallium flux, dofetilide IC70 present | 0.51% of 310,000 active;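 active means activation above the mean of controls blocked by dofetilide plus 5 SD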;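 further: thallium influx through hERG after potassium depolarization seen as dye fluorescence rise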
KCNK9 block – human KCNK9 channel inhibition. HEK293 KCNK9, FluxOR thallium flux fluorescence; active compounds read low. B-score at 10 µM. 1.2% of 310,000 active. AID 488922;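 active means ratio B-score over 3 SD below the library mean, with starting fluorescence within 5 SD of its mean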;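 further: negative B-score means less thallium flux so channel inhibition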
Target sequence (Q9NPC2 whole entry, looked up): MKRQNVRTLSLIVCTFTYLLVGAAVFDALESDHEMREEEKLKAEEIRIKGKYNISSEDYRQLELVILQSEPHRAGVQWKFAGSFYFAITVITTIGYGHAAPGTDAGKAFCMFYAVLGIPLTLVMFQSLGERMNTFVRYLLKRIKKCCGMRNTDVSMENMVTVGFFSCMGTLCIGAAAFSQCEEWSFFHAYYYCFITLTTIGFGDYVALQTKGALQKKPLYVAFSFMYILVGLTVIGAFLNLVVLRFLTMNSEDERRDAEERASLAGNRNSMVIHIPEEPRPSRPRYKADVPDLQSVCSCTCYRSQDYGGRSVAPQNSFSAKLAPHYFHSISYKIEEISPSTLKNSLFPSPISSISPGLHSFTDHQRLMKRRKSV
KCNQ1 inh – human KCNQ1 channel inhibition. CHO-K1 KCNQ1, FluxOR thallium flux fluorescence; active compounds read high. B-score at 10 µM. 1.3% of 310,000 active. AID 2642;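 active means compounds whose thallium flux B-score, printed positive for inhibition, exceeds three library SD while starting fluorescence stays within three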;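 further: channel opened by potassium depolarization with thallium stimulus after 20 min compound exposure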
* marks the source's active call; other numbers are inactive results; i = inactive; . = no result shown.

SMILES	Kir21 inh	KCNQ1 pot	KCNK3 block	hERG protect	KCNK9 block	KCNQ1 inh
CCCN(Cc1nnc(-c2ccccc2Cl)o1)C(=O)c1oc2ccccc2c1C	0.04	i	i	-14	i	6*
COc1ccc(C(CNC(=O)CN(C)S(=O)(=O)c2ccc(C)cc2)N2CCCC2)cc1 (centres undefined)	.	.	i	.	.	.
Oc1c(Br)cc(Br)cc1CNc1cccc2cccnc12	1.3	i	i	1	i	i
O=C(c1ccccc1)c1coc2ccc(O)c(CN3CCOCC3)c12	-6.3*	i	i	-6	i	i
COc1cccc(NC(=O)c2ccc(NC(=O)C(C)(C)C)cc2)c1	0.04	i	i	-5	i	i
COc1cc2c(cc1OC)C(c1ccccc1O)NCC2 (centres undefined)	-0.04	i	i	-10	i	i
COc1ccc(CN2CCN(C3CCSCC3)CC2CCO)c(C)c1C (centres undefined)	1.8	i	i	-8	i	i
CCc1ccc(NC(=O)c2c(Cl)nc(C)c(Cl)c2C)cc1	-0.33	i	i	-7	i	i
O=C(Nc1cccc(-c2nnc(-c3ccco3)o2)c1)c1ccccc1	-1.2	i	i	-15	-6.9*	i
CC1CC(C)CN(S(=O)(=O)c2cccc3cccnc23)C1 (centres undefined)	-5.2*	i	i	-1	i	i
O=C(Oc1ccc(C(=S)N2CCOCC2)cc1Br)c1ccccc1F	-6.3*	i	i	-5	i	i
Clc1cccc(CN2CCC(Cc3ccccc3)CC2)c1	-7.2*	i	i	-14	i	i
CC(C)(C)c1ccc(CN(Cc2ccccc2)C(c2ccccn2)c2nnnn2C(C)(C)C)cc1 (centres undefined)	-0.78	i	i	-8	-7.4*	i
Clc1ccc(CN2CCC(Cc3ccccc3)CC2)cc1	-7.5*	i	i	-2	i	i
Cc1ccc2nc(Cl)c3cc(C(=O)N(CCN(C)C)Cc4ccco4)sc3c2c1	-4.5*	i	i	-16	i	i
Cc1c(-c2nc(-c3ccncc3)no2)cccc1[N+](=O)[O-]	-1.4	11*	i	-4	i	i
CC1CN(C(=O)Cn2cc(S(=O)(=O)CC(=O)N3CCOCC3)c3ccccc32)CC(C)O1 (centres undefined)	0.52	i	i	-4	i	i
CON(C)C(=O)C[C@@H]1C[C@H](OC(=O)c2ccc([N+](=O)[O-])cc2)CN1C(=O)OC(C)(C)C	.	.	i	.	.	.
C=CCn1c(C)nnc1SCC(=O)Nc1cc(S(=O)(=O)N2CCCC2)ccc1Cl	.	.	i	.	.	.
COCCNc1cnn(-c2ccccc2)c(=O)c1Cl	0.01	i	i	-1	i	i
COc1ccccc1N1CCN(Cc2c[nH]c3ccccc23)CC1	-0.61	i	i	-1	i	i
Cc1onc(-c2ccccc2)c1CNS(=O)(=O)c1cccc(Br)c1	-6.4*	i	i	-9	i	i
O=C(NC1CCCCCC1)c1c2c(nc3ccccc13)CCN(Cc1ccccc1)C2	-0.23	i	i	-11	i	i
COc1cc(C(=O)NNC(=O)c2nn(C)c(=O)c3ccccc23)cc(OC)c1OC	.	.	i	.	.	.
Oc1c(N=NC(=S)Nc2ccccc2F)c2ccccc2n1Cc1ccccc1Cl	-0.89	10*	i	21*	i	i
SMILES	Kir21 inh	KCNQ1 pot	KCNK3 block	hERG protect	KCNK9 block	KCNQ1 inh
Cc1ccc(NC2CCCN(C(=O)c3ccnc(Cl)c3)C2)cc1C (centres undefined)	-0.25	i	i	-6	i	i
CCCN1C(=O)c2ccccc2NC1c1ccc(Cl)c(Cl)c1 (centres undefined)	-1.1	i	i	-5	i	i
CC1(C)[C@@H](O)CC[C@]2(C)C3C(O)C=C4[C@H]5C[C@@](C)(C(=O)O)CC[C@]5(C)CC[C@]4(C)[C@]3(C)CC[C@@H]12 (some centres undefined)	2.5	13*	.	-9	i	i
O=C(CCC1N=C2c3ccccc3N=C(SCc3ccc(F)cc3)N2C1=O)NCc1ccco1 (centres undefined)	-1.8	i	i	-18	i	i
Cc1cc(O)cc(C)c1NS(=O)(=O)c1ccc2ccccc2c1	-6.6*	i	i	-16	i	i
C/C(=N\NC(=S)NCc1ccccc1)c1ccco1	-0.8	i	i	4.9*	i	i
COc1ccc(C(=O)CC(=O)C(=O)Nc2ccc(C)cc2Cl)cc1	0.89	i	i	56*	i	i
CCOC(=O)/C(=N\Nc1ccccc1Cl)N1CC(C)OC(C)C1 (centres undefined)	-0.36	i	i	-17	i	i
O=C(COC(=O)c1cc[n+]([O-])cc1)Nc1cc([N+](=O)[O-])ccc1Cl	-0.55	i	i	-7	i	i
COc1ccc(N(Cc2cc3ccccc3[nH]c2=O)S(=O)(=O)c2ccc(OC)cc2)cc1	0.62	i	i	-10	-7.2*	i
O=C(NC1CCCc2ccccc21)C(Cc1ccccc1)NS(=O)(=O)c1cccs1 (centres undefined)	-0.27	i	i	-9	i	i
COc1ccccc1-n1c(=S)sc2c(=O)n(Cc3ccco3)c(SC)nc21	-0.96	i	i	-13	i	9*
COc1cc(CNC2CCCC2)cc(Cl)c1OCc1ccc(F)cc1	-5*	i	i	-19	i	i
O=C(NCc1ccc(F)cc1)c1noc2c1CCCC2	2.9	i	i	-5	i	i
Cc1onc(-c2c(F)cccc2Cl)c1C(=O)ONC(=O)c1ccccc1	-1.2	i	i	-7	i	i
O=C(c1ccc(-c2cccc([N+](=O)[O-])c2)o1)N1CCN(c2ccc([N+](=O)[O-])cc2)CC1	.	.	i	.	.	.
Cc1ccnc2nc(C(=O)OCC(=O)N(Cc3ccccc3)C(C)(C)C)nn12	.	.	i	.	.	.
COC(=O)[C@@]1(C)[C@H]2C(=O)N(C)C(=O)[C@H]2[C@H]2CN(C)C(=NC3CCCCC3)N21	.	.	i	.	.	.
CC(C)(C)OC(=O)N1CCC[C@H]1c1nnc(SCc2ccc(Cl)cc2)o1	-7.5*	i	i	-11	i	i
Cc1sc2ncnc(NC3CCN(Cc4ccccc4)CC3)c2c1C	-5.5*	i	i	-28	i	i
COc1ccccc1NC(=O)c1cc(Br)ccc1Cl	-0.66	i	i	-11	i	i
O=[N+]([O-])c1cc(S(=O)(=O)N2CCOCC2)ccc1OCc1ccccc1C(F)(F)F	.	.	i	.	.	.
Cc1cc(/C=C(/C#N)c2nc3ccccc3[nH]2)c(C)n1-c1cccc([N+](=O)[O-])c1	0.88	i	i	-6	i	8*
O=CC1=C(c2ccccc2)Oc2ccccc2O1	-7.6*	i	i	-9	i	6*
Cc1ccc(CNS(=O)(=O)c2ccc(CN3C(=O)c4cccnc4C3=O)cc2)o1	-0.18	i	i	-3	i	i
